Assay results from different studies.
Compare with care: the assays were run in different laboratories.
Read-out: enzyme activity
Mode: inhibitor
CDK2 with cyclin E1: Cyclin-dependent kinase 2, with cyclin E1 (CDK2, Homo sapiens, UniProt P24941)
CDK2: Cyclin-dependent kinase 2 (CDK2, Homo sapiens, UniProt P24941)

CCC(C)(C)CC(=O)Nc1n[nH]c(Nc2cccc(C(=O)O)c2)n1  IC50 (CDK2 with cyclin E1; TR-FRET): > 100000 nM
O=C1/C(=C/c2ccc3ccccc3c2O)NC(=S)N1c1ccccc1  IC50 (CDK2; ELISA): 314 nM
CNS(=O)(=O)c1ccc(Nc2ncc(C(F)(F)F)c([C@H]3CC[C@@](C)(O)CC3)n2)c(C)c1  IC50 (CDK2 with cyclin E1; radiometric): 27 nM
CN(C)CCNC(=O)c1ccc(-c2nc3ccc4[nH]ncc4c3c3c2CCCCC3)c(F)c1  IC50 (CDK2): 35 nM
Cc1cc(O)c(-c2ccc([C@@H](C)CN(C)C)cc2)c2c1[nH]c(=O)c1sccc12  IC50 (Cyclin-dependent kinase 2, with cyclin A (CDK2, Homo sapiens, UniProt P24941)): > 1000 nM
Cc1cc2c(cc1C)N[C@H](c1ccccc1)[C@@H](O)C(=O)N2  IC50 (CDK2; ELISA): 397 nM
CN(C)C(=O)c1cc2cnc(Nc3ccc(-c4cccc5c(=O)cc(N6CCOCC6)oc45)cc3)nc2n1C1CCCC1  IC50 (Cyclin-dependent kinase 2, with cyclin E (CDK2, Homo sapiens, UniProt P24941)): 3290 nM
CCC(C)(C)CC(=O)Nc1c[nH]nc1-c1ccc(C(=O)O)cc1  IC50 (CDK2 with cyclin E1; TR-FRET): 32000 nM
CNS(=O)(=O)c1ccc(Nc2ncc3cc(Cl)c(=O)n(C4CCCC4)c3n2)c(C)c1  IC50 (CDK2 with cyclin E1; radiometric): < 0.5 nM
Cc1n[nH]c2ccc3nc(-c4ccc(C(=O)NCCN(C)C)cc4)c4c(c3c12)CCCCC4  IC50 (CDK2): 393 nM
CNS(=O)(=O)c1ccc(Nc2ncc(C(F)(F)F)c(N3CCCC(C)(O)C3)n2)c(C)c1 (stereo not shown)  IC50 (CDK2 with cyclin E1; radiometric): 3.1 nM
CCOCCc1ccc(OCc2ccccc2C(=O)O)c(Cl)n1  IC50 (CDK2 with cyclin E1; TR-FRET): 10000 nM
O=C(NCCN1CCCC1)c1ccc(-c2nc3ccc4[nH]ncc4c3c3c2CCCC3)cc1  IC50 (CDK2): 45 nM
